We go through two compounds from ChEMBL document CHEMBL1121898, “Potential antiestrogens. Synthesis and evaluation of mammary tumor inhibiting activity of 1,2-dialkyl-1,2-bis(3'-hydroxyphenyl)ethanes” (1981).

Assay [1] is filed under the species Rattus norvegicus. Kind of assay: Complete remission of DMBA-induced hormone-dependent mammary carcinoma tumors in rats at 4.5 mg. It counts as functional. The gist of the method: (§1)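 Female SD rats bearing DMBA-induced, hormone-dependent mammary adenocarcinoma, with at least one tumor >140 mm², were grouped in tens. Dosing was sc per kg body weight: a single dose daily Monday–Thursday and a double dose Friday. Ovariectomy served as the comparison arm. Complete remission was defined as a tumor no longer palpable. Body weight and tumor area changes were also recorded.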

For assay [2], the species on record is Rattus norvegicus. As to the kind of experiment: Percent change in DMBA-induced hormone-dependent mammary carcinoma tumor area at 2.25 mg after 28 days. It counts as functional. The essentials:
(§2)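 DMBA-induced, hormone-dependent mammary adenocarcinoma in SD rats. Rats bearing at least one tumor >140 mm² were placed in groups of ten. Compound was given sc as a single dose (mg/kg) daily Monday–Thursday and a double dose on Friday. Tumors were counted at the start and as new tumors; responses were scored as complete remission (not palpable), partial remission (≥50% reduction), no change or progression. Tumor area and body weight were recorded as % change.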

For assay [3], the species on record is Rattus norvegicus. As to the kind of experiment: Final number of DMBA-induced hormone-dependent mammary carcinoma tumors in rats at 4.5 mg. It counts as functional. The gist of the method:
(§3)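 Sprague-Dawley rats carrying DMBA-induced, hormone-dependent mammary adenocarcinoma, at least one tumor >140 mm², were placed in groups of ten. Compounds were given sc, with doses in mg/kg: a single daily dose Monday to Thursday and a double dose on Friday. Ovariectomy served as a comparator group. New tumors arising during the test were counted.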

For assay [4], the species on record is Rattus norvegicus. As to the kind of experiment: Complete remission of DMBA-induced hormone-dependent mammary carcinoma tumors in ovariectomised rats. Type of assay: functional. The essentials: as §1
Assay [5] is filed under the species Rattus norvegicus. Kind of assay: Partial remission of DMBA-induced hormone-dependent mammary carcinoma tumors in rats at 4.5 mg. It counts as functional. The essentials: as §2
For assay [6], the species on record is Rattus norvegicus. As to the kind of experiment: Partial remission of DMBA-induced hormone-dependent mammary carcinoma tumors in rats at 9 mg. Type of assay: functional. The essentials:
as §2

For assay [7], the species on record is Rattus norvegicus. As to the kind of experiment: Percent unchanged tumor size of DMBA-induced hormone-dependent mammary carcinoma tumors in rats at 4.5 mg. It counts as functional.
The species named for assay [8] is Rattus norvegicus. Kind of assay: Progression of DMBA-induced hormone-dependent mammary carcinoma tumors in rats at 4.5 mg. It counts as functional.
For assay [9], the species on record is Rattus norvegicus. As to the kind of experiment: Progression of DMBA-induced hormone-dependent mammary carcinoma tumors in rats at 9 mg. Type of assay: functional.
The species named for assay [10] is Rattus norvegicus. Kind of assay: Initial tumor number of DMBA-induced hormone-dependent mammary carcinoma in rats at 4.5 mg. It counts as functional. The essentials: as §2
Assay [11] is filed under the species Mus musculus. Kind of assay: Vaginal cornification test in mice at 0.1 ug; predominant cellular component leucocytes (diestrus). Type of assay: functional, organism-based.
Assay [12] addresses T1, Estrogen receptor (Mus musculus) (UniProt O08537+P19785). As to the kind of experiment: Antiestrogenic activity in uterotrophic test in mice at 5 ug. It counts as functional. The gist of the method: (§4)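 Immature female NMRI mice, 20 days old (14.5 ± 1.2 g), randomly grouped 10 per group. Each received a daily sc injection for 3 days of 0.1 mL olive oil solution containing test compound, together with estrone to stimulate uterine growth. Uteri were removed 24 h after the last injection and weighed. Results are reported as % inhibition of the estrone-stimulated uterine weight gain, mean ± SD.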

The target of assay [13] is T1, Estrogen receptor (Mus musculus). As to the kind of experiment: Antiestrogenic activity in uterotrophic test in mice at 50 ug. It counts as functional. The essentials: as §4
Assay [14] shares this target. Kind of assay: Estrogenic activity in uterotrophic test in mice at 3 ug. Type of assay: functional. The essentials:
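Uterine growth stimulation in immature female NMRI mice, 20 days old (14.5 ± 1.2 g), 10 per group. Test compound in 0.1 mL olive oil was given sc daily for 3 days. Uteri were excised 24 h after the final injection and weighed. Effect is reported as mean ± SD.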

For assay [15] the target is unchanged. Kind of assay: Estrogenic activity in uterotrophic test in mice at 9 ug. It counts as functional. The gist of the method: (§5)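 Immature (20-day-old) female NMRI mice, 14.5 ± 1.2 g, randomized into groups of 10. Given the test compound sc daily for 3 days in 0.1 mL olive oil. Uteri removed 24 h after the last injection; uterine weight taken as the read-out, means ± SD. Dose in μg.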

The target is the same in assay [16]. Kind of assay: Estrogenic activity in uterotrophic test in mice at 900 ug. Type of assay: functional. The essentials: as §5
Assay [17] has the same target. As to the kind of experiment: Inhibitory activity in mouse uterine weight test at 5 ug. It counts as functional. The essentials: (§6)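 Antiuterotrophic (Dorfman) assay in immature 20-day-old female NMRI mice, groups of 10. Uterine growth was stimulated with estrone (0.1 μg) and the test compound was given alongside it, sc daily for 3 days in 0.1 mL olive oil. Uteri were taken 24 h after the last dose. Uterine weight is reported as means ± SD and inhibition as % of the estrone-stimulated response.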

Assay [18] shares this target. As to the kind of experiment: Inhibitory activity in mouse uterine weight test at 50 ug. It counts as functional. The gist of the method:
as §6

The species entered for assay [19] is Rattus norvegicus. Kind of assay: Percent change in DMBA-induced hormone-dependent mammary carcinoma tumor area in ovariectomised rats after 28 days. Type of assay: functional. The essentials: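 DMBA-induced, hormone-dependent mammary adenocarcinoma in SD rats, with ovariectomy as the treatment. Rats bearing at least one tumor >140 mm² were placed in groups of ten. Tumors were counted at the start and as new tumors. Responses were scored as complete remission, partial remission (≥50% size reduction), no change or progression, with % change in tumor area and body weight.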

Assay [20] is filed under the species Rattus norvegicus. Kind of assay: Partial remission of DMBA-induced hormone-dependent mammary carcinoma tumors in rats at 2 mg. It counts as functional. The gist of the method:
as §2

The species entered for assay [21] is Rattus norvegicus. As to the kind of experiment: Partial remission of DMBA-induced hormone-dependent mammary carcinoma tumors in rats at 4 mg. It counts as functional. The gist of the method:
as §2

For assay [22], the species on record is Rattus norvegicus. As to the kind of experiment: Percent unchanged tumor size of DMBA-induced hormone-dependent mammary carcinoma tumors in rats at 1 mg. Type of assay: functional.
Assay [23] is filed under the species Rattus norvegicus. Kind of assay: Progression of DMBA-induced hormone-dependent mammary carcinoma tumors in rats at 2 mg. It counts as functional.
Assay [24] is filed under the species Rattus norvegicus. Kind of assay: Progression of DMBA-induced hormone-dependent mammary carcinoma tumors in rats at 1 mg. It counts as functional.
The species named for assay [25] is Rattus norvegicus. Kind of assay: Complete remission of DMBA-induced hormone-dependent mammary carcinoma tumors in rats at 2 mg. Type of assay: functional. The gist of the method:
as §1

Assay [26] is filed under the species Rattus norvegicus. As to the kind of experiment: Initial tumor number of DMBA-induced hormone-dependent mammary carcinoma in rats at 2 mg. Type of assay: functional. The gist of the method:
as §2

The species named for assay [27] is Rattus norvegicus. Kind of assay: Percent change in DMBA-induced hormone-dependent mammary carcinoma tumor area at 1 mg after 28 days. Type of assay: functional. The essentials: as §2
The species named for assay [28] is Mus musculus. As to the kind of experiment: Vaginal cornification test in mice at 2.5 ug; predominant cellular component leucocytes (diestrus). Type of assay: functional, organism-based.
The species named for assay [29] is Mus musculus. Kind of assay: Vaginal cornification test in mice at 25 ug; predominant cellular component leucocytes (diestrus). Type of assay: functional, organism-based.
The species entered for assay [30] is Mus musculus. Kind of assay: Predominant components of vaginal smear at a compound concentration of 500 ug was determined using vaginal cornification test; leucocytes (</= 50%), nucleated and cornified, nucleated cellscharacteristic of antiestrogens. It counts as functional, organism-based.
Assay [31] is filed under the species Rattus norvegicus. Kind of assay: Initial tumor number of DMBA-induced hormone-dependent mammary carcinoma in rats at 4 mg. It counts as functional. The gist of the method:
as §2

Assay [32] concerns the target T1, Estrogen receptor (Mus musculus). Kind of assay: Antiestrogenic activity in uterotrophic test in mice at 5 ug (experiment 1). Type of assay: functional. The gist of the method:
as §4

Assay [33] has the same target. As to the kind of experiment: Antiestrogenic activity in uterotrophic test in mice at 500 ug (experiment 2). It counts as functional. The gist of the method:
as §4

Assay [34] has the same target. Kind of assay: Antiestrogenic activity in uterotrophic test in mice at 0 ug (experiment 2). Type of assay: functional. The essentials: as §4
Assay [35] has the same target. Kind of assay: Estrogenic activity in uterotrophic test in mice at 80 ug (experiment 2). Type of assay: functional. The gist of the method:
as §5

For assay [36] the target is unchanged. As to the kind of experiment: Inhibitory activity in mouse uterine weight test at 5 ug (experiment 1). Type of assay: functional. The gist of the method:
as §6

For assay [37] the target is unchanged. As to the kind of experiment: Inhibitory activity in mouse uterine weight test at 50 ug (experiment 2). Type of assay: functional. The essentials:
as §6

Assay [38] is filed under the species Rattus norvegicus. As to the kind of experiment: Final number of DMBA-induced hormone-dependent mammary carcinoma tumors in rats at 1 mg. Type of assay: functional. The essentials: as §3
The target in assay [39] is T1, Estrogen receptor (Mus musculus). As to the kind of experiment: Antiestrogenic activity in uterotrophic test in mice at 2.5 ug (experiment 1).

Activity calls are given as the source filed them.

T1 sequence (O08537 whole entry, looked up): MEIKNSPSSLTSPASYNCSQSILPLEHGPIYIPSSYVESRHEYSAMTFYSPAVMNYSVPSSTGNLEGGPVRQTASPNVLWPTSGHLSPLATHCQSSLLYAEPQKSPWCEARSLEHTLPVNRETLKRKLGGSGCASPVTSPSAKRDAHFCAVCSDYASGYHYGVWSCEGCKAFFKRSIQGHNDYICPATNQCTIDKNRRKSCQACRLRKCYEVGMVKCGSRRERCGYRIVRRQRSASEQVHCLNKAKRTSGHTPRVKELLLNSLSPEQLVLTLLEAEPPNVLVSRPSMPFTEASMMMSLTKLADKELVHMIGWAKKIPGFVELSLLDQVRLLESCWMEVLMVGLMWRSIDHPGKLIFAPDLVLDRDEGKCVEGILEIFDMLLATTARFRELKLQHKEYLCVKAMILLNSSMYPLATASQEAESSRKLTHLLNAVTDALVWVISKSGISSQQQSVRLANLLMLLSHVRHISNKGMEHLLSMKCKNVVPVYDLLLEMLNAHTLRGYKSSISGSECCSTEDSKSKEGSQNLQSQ
T1 sequence (P19785 whole entry, looked up): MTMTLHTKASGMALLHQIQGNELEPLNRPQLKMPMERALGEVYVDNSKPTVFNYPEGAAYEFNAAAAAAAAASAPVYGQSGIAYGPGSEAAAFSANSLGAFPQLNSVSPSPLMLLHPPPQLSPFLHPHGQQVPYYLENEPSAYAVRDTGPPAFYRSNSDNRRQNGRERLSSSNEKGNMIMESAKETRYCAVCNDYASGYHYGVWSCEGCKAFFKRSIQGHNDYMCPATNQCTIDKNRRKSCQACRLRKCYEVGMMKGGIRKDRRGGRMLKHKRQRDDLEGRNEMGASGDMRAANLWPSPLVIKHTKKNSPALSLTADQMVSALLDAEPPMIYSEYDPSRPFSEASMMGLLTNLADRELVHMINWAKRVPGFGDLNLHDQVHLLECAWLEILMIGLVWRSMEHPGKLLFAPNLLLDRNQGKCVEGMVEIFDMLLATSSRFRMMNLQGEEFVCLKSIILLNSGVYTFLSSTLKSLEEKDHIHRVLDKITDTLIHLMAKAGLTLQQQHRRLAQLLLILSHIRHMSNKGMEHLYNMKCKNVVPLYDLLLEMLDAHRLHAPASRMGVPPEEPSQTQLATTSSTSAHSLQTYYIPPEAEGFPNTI

By inhibition is commonly meant the percentage by which the read-out fell short of the control. The low end stands for little suppression, the high end for strong suppression. Consider `CCCC(c1cccc(O)c1)C(CCC)c1cccc(O)c1` (centres undefined), for which the Tumors in the assay filed under Rattus norvegicus [1] is reported as 23%; in the assay listed under Rattus norvegicus [4], 90%; in the assay listed under Rattus norvegicus [5], 14%; in the assay filed under Rattus norvegicus [6], 22%; in the assay listed under Rattus norvegicus [7], 27%; in the assay filed under Rattus norvegicus [8], 36%. The same compound registered a Tumors in the assay filed under Rattus norvegicus [9] of 17%. For the same compound, the Change was 271% in the assay listed under Rattus norvegicus [2] and -99% in the assay listed under Rattus norvegicus [19]. Moreover, the No. of tumors was 6 in the assay listed under Rattus norvegicus [3] and 16 in the assay filed under Rattus norvegicus [10]. Also, in the assay listed under Mus musculus [11], the outcome was inactive. Further, the Effect in assay [12] was determined as 30.4; in [13], 25.9; in [14] it was 13.6; in [15] it was 13.9; in [16], 28.7. For the same compound, the inhibition in assay [17] was found to be 26%; in assay [18] it was 43%.
Broadly, the % inhibition is the change of the read-out against control, counted positive when it falls. A lower % inhibition goes with little suppression. `CCC(c1cccc(O)c1)C(CC)c1cccc(O)c1` (stereo in doubt; 20): the Tumors in the assay filed under Rattus norvegicus [20] amounted to 30%; in the assay filed under Rattus norvegicus [21] it was 25%; in the assay filed under Rattus norvegicus [22] it was 35%; in the assay listed under Rattus norvegicus [23], 21%; in the assay filed under Rattus norvegicus [24], 29%; in the assay listed under Rattus norvegicus [25], 19%. In addition, the No. of tumors is 30 in the assay filed under Rattus norvegicus [26], 37 in the assay listed under Rattus norvegicus [31] and 37 in the assay listed under Rattus norvegicus [38]. For the same compound, in the assay listed under Rattus norvegicus [27], the Change stood at 47%. In addition, the result in the assay filed under Mus musculus [28] and in the assay filed under Mus musculus [29] was inactive. For the same compound, the Activity entry in the assay filed under Mus musculus [30] was “Weak activity”. Moreover, the Effect in assay [32] was determined as 23.5; in assay [33], 30.9; in assay [34] it was 10; in [35] it was 30.5. Further, the inhibition came out at 53% in assay [36] and 47% in assay [37]. In addition, the % inhibition in [39] turned out to be 27%.
